# The source made the active and inactive calls. No cut-off for these calls is given here.
# Key:
# [1] = test system: Staphylococcus aureus; test: Antibacterial activity against methicillin-susceptible Staphylococcus aureus 98/06 isolates after 18 hrs; type: functional
# Procedure, shortened: (§1)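 Agar-dilution MIC on Mueller–Hinton II agar per CLSI guidelines. Aqueous test solutions were added to liquid agar to give two dilution series across 6.25–400 µg/mL. Solidified plates were spot-inoculated with 2 µL aliquots to a final inoculum of 10^4 […]. […] Strains were standard S. aureus strains or hospital patient isolates typed MSSA/MRSA.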
# [2] = test system: Staphylococcus aureus; test: Antibacterial activity against methicillin-resistant Staphylococcus aureus 93/06 isolates after 18 hrs; type: functional; procedure, shortened: as §1
# [3] = test system: Staphylococcus aureus; test: Antibacterial activity against methicillin-susceptible Staphylococcus aureus 38/05 isolates after 18 hrs; type: functional; procedure, shortened: as §1
# [4] = test system: Staphylococcus aureus; test: Antibacterial activity against methicillin-susceptible Staphylococcus aureus 101/06 isolates after 18 hrs; type: functional; procedure, shortened: as §1
# [5] = test system: Pseudomonas aeruginosa; test: microbe, parasite or virus in culture; conditions: NCTC 6749, read-out: IZ
# [6] = test system: Staphylococcus aureus; test: Antibacterial activity against methicillin-susceptible Staphylococcus aureus 2/04 isolates after 18 hrs; type: functional; procedure, shortened: as §1
# [7] = test system: Staphylococcus aureus; test: Antibacterial activity against methicillin-susceptible Staphylococcus aureus 72/05 isolates after 18 hrs; type: functional; procedure, shortened: as §1
# [8] = test system: Bordetella bronchiseptica; test: microbe, parasite or virus in culture; conditions: ATCC 4617, read-out: IZ
# [9] = test system: Staphylococcus aureus; test: Antibacterial activity against methicillin-susceptible Staphylococcus aureus 69/05 isolates after 18 hrs; type: functional; procedure, shortened: as §1
# [10] = test system: Staphylococcus aureus; test: Antibacterial activity against methicillin-resistant Staphylococcus aureus 48/05 isolates after 18 hrs; type: functional; procedure, shortened: as §1
# [11] = test system: Staphylococcus aureus; test: Antibacterial activity against methicillin-resistant Staphylococcus aureus 46/05 isolates after 18 hrs; type: functional; procedure, shortened: as §1
# [12] = test system: Staphylococcus aureus; test: Antibacterial activity against Staphylococcus aureus NCTC 4163 after 18 hrs; type: functional; conditions: NCTC 4163, 18 h; procedure, shortened: as §1
# [13] = test system: Candida albicans; test: Antimicrobial activity against Candida albicans ATCC 10231 at 5 ug/disk after 24 to 48 hrs by disc-diffusion method; type: functional, organism-based
# [14] = test system: Staphylococcus aureus; test: Antibacterial activity against methicillin-susceptible Staphylococcus aureus 40/05 isolates after 18 hrs; type: functional; procedure, shortened: as §1
# [15] = test system: Staphylococcus aureus; test: Antibacterial activity against methicillin-susceptible Staphylococcus aureus 60/05 isolates after 18 hrs; type: functional; procedure, shortened: as §1
# [16] = test system: Staphylococcus aureus; test: Antibacterial activity against methicillin-resistant Staphylococcus aureus 1/04 isolates after 18 hrs; type: functional; procedure, shortened: as §1
# [17] = test system: Staphylococcus aureus; test: Antibacterial activity against methicillin-susceptible Staphylococcus aureus 6/04 isolates after 18 hrs; type: functional; procedure, shortened: as §1
# [18] = test system: Staphylococcus aureus; test: Antibacterial activity against methicillin-susceptible Staphylococcus aureus 65/05 isolates after 18 hrs; type: functional; procedure, shortened: as §1
# [19] = test system: Staphylococcus aureus; test: Antibacterial activity against methicillin-resistant Staphylococcus aureus 92/06 isolates after 18 hrs; type: functional; procedure, shortened: as §1
# [20] = test system: Staphylococcus aureus; test: Antibacterial activity against methicillin-susceptible Staphylococcus aureus 3/04 isolates after 18 hrs; type: functional; procedure, shortened: as §1
# [21] = test system: Staphylococcus aureus; test: Antibacterial activity against methicillin-resistant Staphylococcus aureus 79/05 isolates after 18 hrs; type: functional; procedure, shortened: as §1
# [22] = test system: Staphylococcus aureus; test: Antibacterial activity against Staphylococcus aureus ATCC 6538P after 18 hrs; type: functional; procedure, shortened: as §1
# [23] = test system: Staphylococcus aureus; test: Antibacterial activity against methicillin-susceptible Staphylococcus aureus 102/06 isolates after 18 hrs; type: functional; procedure, shortened: as §1
# [24] = test system: Staphylococcus aureus; test: Antibacterial activity against methicillin-resistant Staphylococcus aureus 53/05 isolates after 18 hrs; type: functional; procedure, shortened: as §1
# [25] = test system: Staphylococcus aureus; test: microbe, parasite or virus in culture; conditions: ATCC 6538P, read-out: IZ
# [26] = test system: Escherichia coli; test: microbe, parasite or virus in culture; conditions: ATCC 25922, read-out: IZ
# [27] = test system: Staphylococcus aureus; test: microbe, parasite or virus in culture; conditions: ATCC 29213, read-out: IZ
# [28] = test system: Staphylococcus aureus; test: Antibacterial activity against methicillin-susceptible Staphylococcus aureus 7/04 isolates after 18 hrs; type: functional; procedure, shortened: as §1
# [29] = test system: Staphylococcus aureus; test: Antibacterial activity against methicillin-resistant Staphylococcus aureus 19/04 isolates after 18 hrs; type: functional; procedure, shortened: as §1
# [30] = test system: Staphylococcus aureus; test: Antibacterial activity against methicillin-resistant Staphylococcus aureus 55/05 isolates after 18 hrs; type: functional; procedure, shortened: as §1
# [31] = test system: Staphylococcus aureus; test: microbe, parasite or virus in culture; conditions: NCTC 4163, read-out: IZ
# [32] = test system: Bacillus subtilis; test: microbe, parasite or virus in culture; conditions: ATCC 6633, read-out: IZ
# [33] = test system: Staphylococcus aureus; test: Antibacterial activity against methicillin-susceptible Staphylococcus aureus 14/04 isolates after 18 hrs; type: functional; procedure, shortened: as §1
# [34] = test system: Pseudomonas aeruginosa; test: microbe, parasite or virus in culture; conditions: ATCC 15442, read-out: IZ
# [35] = test system: Enterococcus hirae; test: Antibacterial activity against Enterococcus hirae ATCC 10541 at 5 ug/disk after 24 to 48 hrs by disc-diffusion method; type: functional, organism-based
# [36] = test system: Staphylococcus aureus; test: Antibacterial activity against methicillin-resistant Staphylococcus aureus 29/04 isolates after 18 hrs; type: functional; procedure, shortened: as §1
# [37] = test system: Staphylococcus aureus; test: Antibacterial activity against methicillin-resistant Staphylococcus aureus 47/05 isolates after 18 hrs; type: functional; procedure, shortened: as §1
# [38] = test system: Staphylococcus aureus; test: Antibacterial activity against methicillin-resistant Staphylococcus aureus 56/05 isolates after 18 hrs; type: functional; procedure, shortened: as §1
# [39] = test system: Staphylococcus aureus; test: Antibacterial activity against methicillin-susceptible Staphylococcus aureus 4/04 isolates after 18 hrs; type: functional; procedure, shortened: as §1
# [40] = test system: Staphylococcus aureus; test: Antibacterial activity against Staphylococcus aureus ATCC 25923 after 18 hrs; type: functional; conditions: ATCC 25923, 18 h; procedure, shortened: as §1
# [41] = test system: Staphylococcus aureus; test: Antibacterial activity against methicillin-susceptible Staphylococcus aureus 49/05 isolates after 18 hrs; type: functional; procedure, shortened: as §1
# [42] = test system: Staphylococcus aureus; test: microbe, parasite or virus in culture; conditions: ATCC 25923, read-out: IZ
# [43] = test system: Staphylococcus aureus; test: Antibacterial activity against methicillin-resistant Staphylococcus aureus 91/06 isolates after 18 hrs; type: functional; procedure, shortened: as §1
# [44] = test system: Staphylococcus aureus; test: Antibacterial activity against methicillin-susceptible Staphylococcus aureus 42/05 isolates after 18 hrs; type: functional; procedure, shortened: as §1
# [45] = test system: Escherichia coli; test: microbe, parasite or virus in culture; conditions: ATCC 10538, read-out: IZ
# [46] = test system: Staphylococcus aureus; test: Antibacterial activity against methicillin-resistant Staphylococcus aureus 83/05 isolates after 18 hrs; type: functional; procedure, shortened: as §1
# [47] = test system: Staphylococcus aureus; test: Antibacterial activity against Staphylococcus aureus ATCC 29213 after 18 hrs; type: functional; conditions: ATCC 29213, 18 h; procedure, shortened: as §1
# [48] = test system: Staphylococcus aureus; test: Antibacterial activity against methicillin-resistant Staphylococcus aureus 54/05 isolates after 18 hrs; type: functional; procedure, shortened: as §1
# [49] = test system: Staphylococcus aureus; test: Antibacterial activity against methicillin-susceptible Staphylococcus aureus 28/04 isolates after 18 hrs; type: functional; procedure, shortened: as §1
# [50] = test system: Bacillus subtilis; test: Antibacterial activity against Bacillus subtilis ATCC 6633 at 10 ug/disk after 24 to 48 hrs by disc-diffusion method; type: functional, organism-based
# [51] = test system: Staphylococcus aureus; test: Antibacterial activity against Staphylococcus aureus NCTC 4163 at 10 ug/disk after 24 to 48 hrs by disc-diffusion method; type: functional, organism-based
# [52] = test system: Enterococcus hirae; test: Antibacterial activity against Enterococcus hirae ATCC 10541 at 10 ug/disk after 24 to 48 hrs by disc-diffusion method
# [53] = test system: Staphylococcus aureus; test: Antibacterial activity against Staphylococcus aureus ATCC 29213 at 10 ug/disk after 24 to 48 hrs by disc-diffusion method; type: functional, organism-based
# [54] = test system: Escherichia coli; test: Antibacterial activity against Escherichia coli ATCC […] at 10 ug/disk after 24 to 48 hrs by disc-diffusion method; type: functional, organism-based
# [55] = test system: Pseudomonas aeruginosa; test: Antibacterial activity against Pseudomonas aeruginosa NCTC 6749 at 10 ug/disk after 24 to 48 hrs by disc-diffusion method; type: functional, organism-based
# [56] = test system: Staphylococcus aureus; test: Antibacterial activity against Staphylococcus aureus ATCC 6538P at 10 ug/disk after 24 to 48 hrs by disc-diffusion method
# [57] = test system: Pseudomonas aeruginosa; test: Antibacterial activity against Pseudomonas aeruginosa ATCC […] at 10 ug/disk after 24 to 48 hrs by disc-diffusion method; type: functional, organism-based
# [58] = test system: Bordetella bronchiseptica; test: Antibacterial activity against Bordetella bronchiseptica ATCC 4617 at 10 ug/disk after 24 to 48 hrs by disc-diffusion method; type: functional, organism-based
# [59] = test system: Staphylococcus aureus; test: Antibacterial activity against Staphylococcus aureus ATCC 25923 at 10 ug/disk after 24 to 48 hrs by disc-diffusion method
# [60] = test system: Candida albicans; test: microbe, parasite or virus in culture; conditions: ATCC 10231, read-out: IZ
# [61] = test system: Escherichia coli; test: Antibacterial activity against Escherichia coli ATCC […] at 10 ug/disk after 24 to 48 hrs by disc-diffusion method; type: functional, organism-based
compound,measurement,setting,value
O=C(O)c1cn(C2CC2)c2cc(N3CCNCC3)c(F)cc2c1=O [CIPROFLOXACIN],MIC,[1],0.25 µg/mL
same,MIC,[2],128 µg/mL
same,MIC,[3],0.25 µg/mL
same,MIC,[4],0.25 µg/mL
same,zone of inhibition at 5 µg/disc,[5],26 mm
same,MIC,[6],> 4 µg/mL
same,MIC,[7],0.25 µg/mL
same,zone of inhibition at 5 µg/disc,[8],31 mm
same,MIC,[9],2 µg/mL
same,MIC,[10],128 µg/mL
same,MIC,[11],64 µg/mL
same,MIC,[12],0.5 µg/mL
same,Activity,[13],inactive
same,MIC,[14],0.5 µg/mL
same,MIC,[15],0.5 µg/mL
same,MIC,[16],64 µg/mL
same,MIC,[17],0.25 µg/mL
same,MIC,[18],0.5 µg/mL
same,MIC,[19],8 µg/mL
same,MIC,[20],0.25 µg/mL
same,MIC,[21],128 µg/mL
same,MIC,[22],0.5 µg/mL
same,MIC,[23],0.5 µg/mL
same,MIC,[24],128 µg/mL
same,zone of inhibition at 5 µg/disc,[25],28 mm
same,zone of inhibition at 5 µg/disc,[26],35 mm
same,zone of inhibition at 5 µg/disc,[27],22 mm
same,MIC,[28],2 µg/mL
same,MIC,[29],64 µg/mL
same,MIC,[30],128 µg/mL
same,zone of inhibition at 5 µg/disc,[31],26 mm
same,zone of inhibition at 5 µg/disc,[32],40 mm
same,MIC,[33],1 µg/mL
same,zone of inhibition at 5 µg/disc,[34],26 mm
same,Activity,[35],inactive
same,MIC,[36],64 µg/mL
same,MIC,[37],128 µg/mL
same,MIC,[38],32 µg/mL
same,MIC,[39],0.25 µg/mL
same,MIC,[40],0.5 µg/mL
same,MIC,[41],0.25 µg/mL
same,zone of inhibition at 5 µg/disc,[42],26 mm
same,MIC,[43],> 128 µg/mL
same,MIC,[44],2 µg/mL
same,zone of inhibition at 5 µg/disc,[45],34 mm
same,MIC,[46],32 µg/mL
same,MIC,[47],0.5 µg/mL
same,MIC,[48],128 µg/mL
same,MIC,[49],1 µg/mL
Clc1ccc(COC(Cn2ccnc2)c2ccc(Cl)cc2Cl)c(Cl)c1 (stereo unspecified) [MICONAZOLE],Activity,[50],inactive
same,Activity,[51],inactive
same,Activity,[52],inactive
same,Activity,[53],inactive
same,Activity,[54],inactive
same,Activity,[55],inactive
same,Activity,[56],inactive
same,Activity,[57],inactive
same,Activity,[58],inactive
same,Activity,[59],inactive
same,zone of inhibition at 10 µg/disc,[60],20 mm
same,Activity,[61],inactive

# Reference: ChEMBL document CHEMBL1141663, “Synthesis and antibacterial activity of bis-[2-hydroxy-3-(1,7,8,9,10-pentamethyl-3,5-dioxo-4-aza-tricyclo[5.2.1.0(2,6)]dec-8-en-4-yloxy)-propyl]-dimethyl-ammonium chloride” (2008)
